Source: PubChem (The Scripps Research Institute Molecular Screening Center)
Only some compounds are listed: those with a hit (about 1.3% of all), similar ones and a draw of the others.
PP1 inh = PP1-alpha phosphatase inhibitors, primary screen, counter-screen for PP5 inhibitor project, biochemical, fluorescence, OMFP substrate, single point; inhibition, % at 6.7 µM; 320,000 tested, 0.9% active; AID 2235, 2010; purified PP1alpha;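 active means inhibition above the mean inhibition of all tested compounds plus 3 SD, computed separately for each screening campaign, cut at about 15% in these data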
PP5 inh = PP5 phosphatase inhibitors, primary screen, biochemical, fluorescence; Serine/threonine-protein phosphatase 5 (Homo sapiens), P53041; purified PP5c, OMFP substrate fluorescence; inhibition, % at 6.7 µM; 320,000 tested, 0.18% active;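 active means inhibition above the campaign's mean inhibition across all tested compounds plus 3 SD, cut at about 9.5% in these data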;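 further: 0% = DMSO only and 100% = 100 µM cantharidin control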
Target sequence (P53041 whole entry, looked up): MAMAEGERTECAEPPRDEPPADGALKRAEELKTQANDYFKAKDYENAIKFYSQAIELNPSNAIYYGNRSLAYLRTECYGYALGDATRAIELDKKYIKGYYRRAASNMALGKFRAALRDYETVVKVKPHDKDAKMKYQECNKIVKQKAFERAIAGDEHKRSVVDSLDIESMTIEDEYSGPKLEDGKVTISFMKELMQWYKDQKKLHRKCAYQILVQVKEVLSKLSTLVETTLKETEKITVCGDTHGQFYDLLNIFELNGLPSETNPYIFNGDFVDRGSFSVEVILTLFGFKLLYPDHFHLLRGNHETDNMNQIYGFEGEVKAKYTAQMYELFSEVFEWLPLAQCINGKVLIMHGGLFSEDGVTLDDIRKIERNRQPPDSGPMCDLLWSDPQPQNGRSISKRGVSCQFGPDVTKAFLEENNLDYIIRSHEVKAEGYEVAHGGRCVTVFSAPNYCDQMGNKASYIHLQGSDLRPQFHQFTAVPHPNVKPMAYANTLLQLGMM
NR2E3 ag-1 = inhibitors of NR2E3-RetCOR corepressor binding, primary screen, NR2E3 agonist project, biochemical, TR-FRET, GST-NR2E3, biotin-RetCOR | Photoreceptor-specific nuclear receptor (Homo sapiens), Q9Y5X4 | inhibition of corepressor binding, % at 4.78 µM | 1536-well | 320,000 tested, 0.12% active;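 active means percent inhibition above the cutoff of mean plus 3 SD of all tested compounds, set per screening campaign, cut at about 20% in these data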;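 further: 0% = DMSO wells and 100% = biotin wells as full block of FRET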
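Material: NR2E3–RetCOR corepressor complex / Incubation: Compound–protein incubation for 5 h at 4 °C / Dosing: compound at 4.8 µM, single dose / Detection: time-resolved FRET / Benchmarks: high control biotin, low control 0.6% DMSO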
NR2E3 ag-2 = NR2E3 agonists in two-hybrid cells, primary screen, cell-based, luminescence, CHO-S, Gal4-NCOR/VP16-NR2E3 | Photoreceptor-specific nuclear receptor (Homo sapiens), Q9Y5X4 | luciferase | inhibition of corepressor binding, % at 3.98 µM | 360,000 tested, 0.35% active | AID 602229, 2012;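 active means inhibition above the mean of all tested compounds plus 3 SD, cut at about 70% in these data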;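 further: 0% = DMSO with NR2E3 transfected cells and 100% = cells lacking NR2E3 construct; higher means lower luciferase signal from less NR2E3 corepressor binding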
NR2E3 ag confirm = NR2E3 agonist confirmation in cells, cell-based, luminescence, CHO-S two-hybrid; AID 624378, 2012; shares compounds with NR2E3 ag-2; inhibition, % at 3.98 µM; 2,300 tested, 51% active; CHO-S mammalian two-hybrid NR2E3-NCOR, luciferase luminescence;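 active means average inhibition above a cutoff equal to the mean inhibition of all tested compounds plus one SD, cut at about 70% in these data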;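 further: 0% = DMSO in NR2E3 cells and 100% = DMSO in cells lacking NR2E3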
VP16 counter = GAL4-VP16 reporter modulators, confirmation, counter-screen for NR2E3 agonist project, cell-based, luminescence, CHO-S, high throughput; shares compounds with NR2E3 ag-2; CHO-S GAL4-VP16 luciferase reporter; inhibition, % at 3.98 µM; 2,300 tested, 29% active; AID 624379, 2012;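 active means mean inhibition above a cutoff equal to the average over all tested compounds plus one standard deviation, cut at about 70% in these data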;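 further: luciferase from a UAS reporter driven by GAL4-VP16 transactivation; 0% = DMSO with VP16-transfected cells and 100% = DMSO with cells lacking VP16; higher means less reporter light so more repression of VP16 activity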
Active calls of the source: *; . = not tested or not shown.

SMILES | PP1 inh | PP5 inh | NR2E3 ag-1 | NR2E3 ag-2 | NR2E3 ag confirm | VP16 counter
CC(C)C(NCC(=O)Nc1ccccc1C(=O)NC1CC1)c1ccccc1 (centres undefined) | . | . | . | 19 | . | .
COc1ccc(Nc2nc(N3CCCC3)c3ccccc3n2)cc1 | 12 | 4 | 7 | 51 | 51 | 30
COc1cc(C(=O)NCCOc2cc(C)ccc2C(C)C)cc(OC)c1OC | 0 | 3 | 1 | 56 | 38 | 31
Fc1ccc(NC(=S)N2CCCN(c3ccc(C(F)(F)F)cn3)CC2)c(F)c1 | -10 | 5 | 3 | 69 | 91* | 77*
Cn1nc(C(=O)NNC(=O)Cc2ccc(S(=O)(=O)N3CCOCC3)s2)c2ccccc2c1=O | . | . | . | 7 | . | .
Cc1ccc(S(=O)(=O)N2CCN(Cc3cccc(F)c3)CC2)cc1 | -3 | 4 | 0 | 4 | . | .
CN(CC(=O)NCC(=O)Nc1ccc(F)cc1)CC(=O)Nc1ccc(Cl)c(C(F)(F)F)c1 | . | . | . | -14 | . | .
CCNC(=O)C1(C)CCCN1Cc1ccccc1Cl (centres undefined) | . | . | . | -8 | . | .
O=C(Nc1cccc(C(F)(F)F)c1)c1ccc2sc([C@H]3C[C@H](O)[C@@H](CO)O3)nc2c1 | . | . | . | -36 | . | .
CC(=O)Nc1ccc(SCC(=O)c2cc(C)n(-c3ccccc3)c2C)cc1 | -4 | 3 | 0 | 56 | 64 | -8
CCCCNC(=O)c1ccc2nc(-c3ccco3)c(-c3ccco3)nc2c1 | 7 | 1 | 5 | -16 | . | .
COc1cc(Br)c(/C=C/c2ccc3cccc(O)c3n2)cc1OC | 4 | 1 | 1 | -17 | . | .
COc1ccc(-n2ncc3c(N(C)C4CCCCC4)ncnc32)cc1 | 0 | 2 | 9 | 79* | 60 | 38
COc1cccc(OCCn2cc(C(=O)c3ccco3)c3ccccc32)c1 | 7 | 5 | 3 | -31 | . | .
CC(=O)Nc1ccc(CN(C)c2c(C)nc3ccc(C(=O)NCCCn4ccnc4)cn23)cc1 | . | . | . | -26 | . | .
COc1ccccc1C(=O)Nc1nc(-c2ccc(S(=O)(=O)N3CCOCC3)cc2)cs1 | 4 | 2 | -2 | 92* | 89* | 63
CC1(C(=O)NCc2ccccc2Br)CCN1C(=O)CCc1ccc(Cl)cc1Cl (centres undefined) | . | . | . | 18 | . | .
NC(=O)c1ccc(N2CCN(S(=O)(=O)c3cccs3)CC2)c([N+](=O)[O-])c1 | . | . | . | 82* | 95* | 78*
CC(C)(C)C(=O)Nc1ccc(NC(=O)c2ccco2)nc1 | -3 | 1 | 2 | 88* | 65 | 40
CCOc1ccccc1CNS(=O)(=O)c1ccc(-c2cnc(C3CC3)o2)cc1 | 1 | 5 | -4 | 85* | 69 | 54
Cc1ccc2oc(-c3ccc(NC(=O)c4ccncc4)cc3O)nc2c1 | 2 | 0 | 2 | -89 | . | .
C#CCOCCOCCOCCNc1nc(N2CCN(C(=O)[C@H]([C@@H](C)CC)n3cc([C@@H](N)Cc4ccc(O)cc4)nn3)CC2)nc(N2CCN(C(=O)[C@H](Cc3cc4ccccc4[nH]3)n3cc([C@@H](N)C(C)CC)nn3)CC2)n1 (some centres undefined) | 11 | 3 | 2 | . | . | .
O=[N+]([O-])c1ccc2c(c1)ncn2CCc1ccccc1 | . | . | . | 76* | -8 | -11
Cc1cc(Br)ccc1NC(=O)CN(C)C(=O)C1CCN(c2ncnc3sc(C)c(C)c23)CC1 | . | . | . | 62 | 26 | 41
CCOc1ccccc1CNc1ncnc2ccc(-c3c(C)noc3C)cc12 | 0 | 4 | 1 | 82* | 81* | 66
SMILES | PP1 inh | PP5 inh | NR2E3 ag-1 | NR2E3 ag-2 | NR2E3 ag confirm | VP16 counter
CC(C)NC(=O)c1ccc(CN2CCc3ccccc3C2)cc1 | . | . | . | 13 | . | .
COc1ccccc1CNc1nc(Nc2ccc(C)cc2C)c2sccc2n1 | . | . | . | 59 | 65 | 52
COc1cc2nc(=S)n3[nH]c(CCn4nc(C)cc4C)nc3c2cc1OC | 1 | 1 | -1 | 85* | 9 | -14
COc1ccc(N2CCN(C(=O)CSc3nc4nc(C)cc(C)n4n3)CC2)cc1 | 0 | -3 | 4 | -13 | . | .
Cc1sc2ncnc(N3CCN(CCOc4ccc(Cl)cc4)CC3)c2c1C | 2 | 0 | 1 | 99* | 95* | 86*
CC(=O)c1cn(CC(=O)Nc2ccc(C)cc2C)c2ccccc12 | -2 | 2 | 4 | 54 | 77* | 49
O=C(Nc1ccc(Oc2ccccc2)cc1)c1csc([C@H]2C[C@H](O)[C@@H](CO)O2)n1 | . | . | . | 48 | 78* | 61
COc1ccc(NS(=O)(=O)c2ccc(-n3nnc4ccccc43)c([N+](=O)[O-])c2)cc1 | 0 | 1 | -1 | 54 | 45 | 45
N#CC1(NC(=O)COC(=O)c2ccccc2SCC(=O)N2CCCC2)CCCCC1 | -2 | 0 | 2 | 11 | . | .
NC(=O)[C@H](Cc1cc2ccccc2s1)NC(=O)[C@@H]1CC2(CC(c3cccc(NC(=O)[C@@H]4CCC(=O)N4)c3)=NO2)CN1C(=O)c1ccccc1 (some centres undefined) | 1 | 0 | -1 | -39 | . | .
COc1ccc(-[n+]2c(C)cc(/C=C3\Sc4ccccc4N3C)cc2C)cc1 | 2 | 3 | -8 | 93* | 99* | 92*
CC(=O)Oc1c(I)cc(I)cc1C(=O)Nc1ccc(Cl)cc1 | 10 | 5 | 2 | 106* | 99* | 87*
S=C(NCc1ccccc1)Nc1cccc2cnccc12 | -2 | 2 | -1 | 66 | 78* | 60
Cc1ccc(S(=O)(=O)N2CCN(C(=O)C3CCN(c4ncnc5sc(C)c(C)c45)CC3)CC2)c(C)c1 | . | . | . | 2 | . | .
CCCOc1cccc(C2C(C(=O)c3ccco3)=C(O)C(=O)N2c2nnc(C)s2)c1 (centres undefined) | 0 | -2 | 13 | -27 | . | .
CCOC(=O)c1cc(C#N)c(N2CCN(C(=O)c3cccc(C(F)(F)F)c3)CC2)nc1C(F)(F)F | -1 | 4 | 1 | 50 | 25 | 40
N#CCc1ccc(NC(=O)/C=C/c2ccc([N+](=O)[O-])o2)cc1 | . | . | . | 50 | 61 | 31
Cc1cccc(NC(=O)CN2CCN(C(=O)CN3C(=O)NC4(CC(C)CC(C)(C)C4)C3=O)CC2)c1C (centres undefined) | . | . | . | 2 | . | .
COc1ccc(CCNC(=O)c2nnn(-c3ccc4c(c3)OCCO4)c2N)cc1OC | 1 | 2 | 1 | 66 | 51 | 24
CN(C)S(=O)(=O)N1CCC(Oc2cccc(C(=O)NC3CCCCC3)c2)CC1 | -5 | 1 | -3 | 48 | 24 | 42
COc1cc(C2C(C(=O)c3ccc(C)o3)=C(O)C(=O)N2c2cc(C)on2)cc(OC)c1OC (centres undefined) | 3 | -1 | -2 | -3 | . | .
O=S(=O)(Nc1ccc2c(c1)OCCO2)c1cccc2nsnc12 | 3 | 1 | 5 | 52 | -2 | -7
